From ChEMBL document CHEMBL4699391, “Conversion of amino acids to aryl/heteroaryl ethanol metabolites using human CYP2D6-expressing live baker''s yeast” (RSC Med Chem, 2020)
The source made the active and inactive calls.

Experiments:
[1] = biological target: BDNF/NT-3 growth factors receptor (Homo sapiens) (UniProt Q16620); assay: Induction of TrkB activation in human SH-SY5Y cells assessed as increase in Akt phosphorylation at 10 uM after 4 hrs by Western blot analysis; assay type: cell-based; conditions: filed as activator
Sequence of BDNF/NT-3 growth factors receptor (Homo sapiens) (Q16620 32-822 limits assumed): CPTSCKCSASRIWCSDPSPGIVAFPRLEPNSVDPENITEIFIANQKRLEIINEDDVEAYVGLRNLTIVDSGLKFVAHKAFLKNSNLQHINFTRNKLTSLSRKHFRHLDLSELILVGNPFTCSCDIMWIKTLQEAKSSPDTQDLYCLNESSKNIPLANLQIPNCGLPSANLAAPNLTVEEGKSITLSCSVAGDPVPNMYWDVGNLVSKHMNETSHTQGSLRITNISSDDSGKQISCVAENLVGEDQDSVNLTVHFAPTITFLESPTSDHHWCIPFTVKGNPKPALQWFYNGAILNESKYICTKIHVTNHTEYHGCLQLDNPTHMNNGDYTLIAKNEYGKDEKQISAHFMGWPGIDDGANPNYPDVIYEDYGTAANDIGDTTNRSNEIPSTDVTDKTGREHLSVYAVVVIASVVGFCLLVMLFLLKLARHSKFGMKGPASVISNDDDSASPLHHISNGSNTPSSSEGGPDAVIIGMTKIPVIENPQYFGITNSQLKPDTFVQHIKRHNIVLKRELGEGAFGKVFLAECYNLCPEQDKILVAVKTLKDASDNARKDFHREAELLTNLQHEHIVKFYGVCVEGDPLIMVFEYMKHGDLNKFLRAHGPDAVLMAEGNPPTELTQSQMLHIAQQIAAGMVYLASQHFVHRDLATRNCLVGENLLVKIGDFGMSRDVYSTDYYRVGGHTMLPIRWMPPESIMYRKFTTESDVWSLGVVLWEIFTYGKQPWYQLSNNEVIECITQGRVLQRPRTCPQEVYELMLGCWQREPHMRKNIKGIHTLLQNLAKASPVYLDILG

[2] = biological target: BDNF/NT-3 growth factors receptor (Homo sapiens) (UniProt Q16620); assay: Induction of TrkB activation in human SH-SY5Y cells assessed as increase in ERK1/2 phosphorylation at 10 uM after 4 hrs by Western blot analysis; assay type: cell-based; conditions: filed as activator
[3] = tested on: N2a; assay: Neuroprotective activity against corticosterone-induced neurotoxicity in mouse N2a cells assessed as increase in cell viability at 10 uM preincubated for 24 hrs followed by corticosterone addition and measured after 24 hrs; assay type: functional, cell-based; conditions: time 48.0 hrs
How it was run: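 Mouse neuroblastoma N2a cells were pretreated with test compound for 24 hrs. They were then co-treated with the neurotoxin, printed as cortisone, at 400 μM for a further 24 hrs before neuroprotection was assessed. P value thresholds were ≤0.05, <0.01 and 0.001.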

[4] = biological target: BDNF/NT-3 growth factors receptor (Homo sapiens) (UniProt Q16620); assay: Induction of TrkB activation in human SH-SY5Y cells assessed as increase in phosphorylated TrkB level at 10 uM after 4 hrs by Western blot analysis; assay type: cell-based; conditions: filed as activator
[5] = tested on: SH-SY5Y; assay: Neuroprotective activity against corticosterone-induced neurotoxicity in human SH-SY5Y cells assessed as induction of BDNF neurotropic response at 10 uM preincubated for 2 hrs followed by corticosterone addition and measured after 4 hrs by ELISA; assay type: functional, cell-based; conditions: time 6.0 hrs
[6] = biological target: BDNF/NT-3 growth factors receptor (Homo sapiens) (UniProt Q16620); assay: Induction of TrkB activation in human SH-SY5Y cells assessed as increase in phosphorylated TrkB level at 5 nM after 4 hrs by Western blot analysis; assay type: cell-based; conditions: filed as activator
[7] = tested on: SH-SY5Y; assay: Neuroprotective activity against corticosterone-induced neurotoxicity in human SH-SY5Y cells assessed as induction of BDNF neurotropic response at 5 nM preincubated for 2 hrs followed by corticosterone addition and measured after 4 hrs by ELISA; assay type: functional, cell-based; conditions: time 6.0 hrs
[8] = biological target: BDNF/NT-3 growth factors receptor (Homo sapiens) (UniProt Q16620); assay: Induction of TrkB activation in human SH-SY5Y cells assessed as increase in Akt phosphorylation at 5 nM after 4 hrs by Western blot analysis; assay type: cell-based; conditions: filed as activator
[9] = biological target: BDNF/NT-3 growth factors receptor (Homo sapiens) (UniProt Q16620); assay: Induction of TrkB activation in human SH-SY5Y cells assessed as increase in ERK1/2 phosphorylation at 5 nM after 4 hrs by Western blot analysis; assay type: cell-based; conditions: filed as activator
[10] = tested on: N2a; assay: Neuroprotective activity against corticosterone-induced neurotoxicity in mouse N2a cells assessed as increase in cell viability at 5 nM preincubated for 24 hrs followed by corticosterone addition and measured after 24 hrs; assay type: functional, cell-based; conditions: time 48.0 hrs

Measured: Activity

OCCc1ccc(O)cc1
active: [1] | [2] | [3] | [4] | [5]

OCCc1c[nH]c2ccccc12
active: [1] | [2] | [3] | [4] | [5]

O=c1cc(-c2ccccc2)oc2c(O)c(O)ccc12
active: [6] | [7] | [8] | [9] | [10]
